# Source: PubChem (Sanford-Burnham Center for Chemical Genomics)
# CCR6 antagonist: CCR6 (human) receptor antagonism. P51684. CHO-K1 CCR6 PathHunter beta-arrestin, luminescence, CCL20-stimulated. inhibition, % at 20 µM. 340,000 compounds, 0.49% hits. AID 493098;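 active means compounds whose inhibition of the agonist-driven luminescence signal at 20 µM reaches about 50%, limit read from the data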;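 further: cells stimulated with CCL20 at 14 nM final; plate controls were DMSO with CCL20 for no effect and DMSO without agonist for full effect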
# APJ ag: agonists of human APJ apelin receptor | P35414 | CHO-K1 APJ PathHunter beta-arrestin, luminescence; 0% DMSO wells, 100% apelin | activation, % at 20 µM | 330,000 compounds, 0.11% hits;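 active means activation more than six SD over the plate average, tested at 20 µM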;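 further: 0% = DMSO alone and 100% = apelin-13 at 10 nM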
#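 Material: engineered CHO-K1 APJ arrestin reporter cells; amount: 1000 CHO-K1 reporter cells seeded per well; incubation: compound stimulation 90 min at 25 °C, detection 60 min; signal: luminescent beta-gal fragment complementation, chemiluminescent substrate; read-out basis: APJ agonist activity; controls: DMSO-only wells as negative, 10 nM Apelin-13 as positive control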
# CXCR6 block: blocks human CXCR6 beta-arrestin recruitment | inhibition, % at 20 µM | O00574 | CHO-K1 PathHunter CXCR6 beta-arrestin, luminescence | 360,000 compounds, 0.36% hits | AID 602244; in the data active means inhibition above about 34%, passing the limit was not always enough;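 further: antagonist mode with CXCL16 agonist at 10 nM final; 0% = 10 nM CXCL16 with DMSO and 100% = unstimulated wells without agonist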
# EBI2 block: EBI2 (human) antagonism. EBI2 beta-arrestin recruitment, luminescence, 7a,25-OHC stimulated. inhibition, % at 5 µM. 360,000 compounds, 0.81% hits. P32249; in the data active means inhibition above about 38%;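 further: enzyme fragment complementation signal reports receptor beta-arrestin coupling in cells; 0% = agonist plus DMSO wells and 100% = wells without agonist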
# Target sequence (P32249 whole entry, looked up, the tested form may be a part): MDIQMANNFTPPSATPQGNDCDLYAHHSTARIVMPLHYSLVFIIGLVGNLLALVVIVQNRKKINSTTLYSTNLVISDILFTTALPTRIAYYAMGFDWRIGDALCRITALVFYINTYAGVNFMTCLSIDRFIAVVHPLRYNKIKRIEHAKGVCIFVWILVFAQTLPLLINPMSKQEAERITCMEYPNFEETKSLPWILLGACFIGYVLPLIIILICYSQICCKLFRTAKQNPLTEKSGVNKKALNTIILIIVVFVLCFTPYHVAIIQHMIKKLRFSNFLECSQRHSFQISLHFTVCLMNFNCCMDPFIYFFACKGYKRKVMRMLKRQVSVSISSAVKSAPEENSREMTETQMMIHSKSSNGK
# APJ antagonist: blocks the human apelin receptor APJ | P35414 | CHO-K1 APJ beta-arrestin complementation, luminescence | inhibition, % at 20 µM | 330,000 compounds, 0.32% hits;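 active means inhibition above about 40% at 20 µM, limit read from the data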;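 further: cells challenged with 10 nM apelin-13 agonist together with compound; plate controls were apelin-13 plus DMSO wells for no effect and DMSO wells lacking apelin-13 for full effect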
# APJ ag confirm: APJ receptor agonism confirmation; shares compounds with APJ ag; CHO-K1 APJ PathHunter beta-arrestin, luminescence; activation, % at 20 µM; 310 compounds, 10% hits;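 active means activation above 40%, taking the highest of four retests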;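 further: plate controls were DMSO wells for no effect and apelin-13 at 10 nM for full effect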
# Starred values were filed as active, the others as inactive; . = no result shown. Only some compounds are listed: those with a hit (about 1.5% of all), similar ones and a draw of the others.
SMILES,CCR6 antagonist,APJ ag,CXCR6 block,EBI2 block,APJ antagonist,APJ ag confirm
CCSc1nc(O)c(CC)c(=O)n1C(C)CC (configuration not stated),-25.1,39.2*,-3.0,-1.1,-19.0,60.6*
CCCCc1cc(O)c(CCCC)c(O)c1,11.5,13.0*,-17.3,2.0,-25.3,20.6
COc1ccc(C(=O)CNc2ccccc2Br)cc1,15.7,-7.1,8.2,10.9,5.7,.
Cc1ccc(Nc2nc(NCc3ccco3)c3ccccc3n2)cc1,-18.0,14.2*,-5.2,-22.0,-36.4,19.1
C/C(=N\NC(=S)NCCc1ccccc1)c1ccc(O)cc1O,9.4,7.1,-0.4,5.8,-4.8,.
Cc1ccc(NC(=O)CSc2ccccc2NC(=O)c2cccc(Cl)c2)cc1Cl,-0.8,13.5*,-12.6,-6.2,-26.4,11.2
CC1=NNC(=O)/C1=C\c1cn(-c2ccccc2)nc1-c1cccs1,45.6,25.5*,0.6,68.4*,-7.1,6.8
COc1cccc(N2CCN(c3ncnc4c3cnn4-c3ccc(C)cc3C)CC2)c1,-7.1,15.8*,-4.3,-74.1,-57.7,33.8
CCC/C=C/c1ccc(CN2C(C(C)C)C(=O)N(Cc3cn(CC4CCCCC4)nn3)CCS2(=O)=O)cc1 (configuration not stated),.,.,0.5,20.1,.,.
CCOc1cccc(C(=O)Nc2ccc(NC(=O)c3cc4ccccc4o3)c(OC)c2)c1,-10.7,20.2*,-0.9,-6.8,4.6,20.4
O=C(OCC(=O)N1CCCC1=O)c1cc2ccccc2o1,-1.9,15.9*,-3.3,-8.3,-3.8,14.4
Cc1ccc(-n2ncc3c(N4CCN(c5ccccc5)CC4)ncnc32)c(C)c1,-13.3,16.7*,-4.6,-19.4,-28.7,40.0*
CC1=NOC(=O)/C1=C/c1ccc(-c2ccc(Cl)cc2)o1,.,20.1*,64.2*,4.7,3.7,3.2
O=C(Nc1ccccn1)C(c1ccccc1)c1ccccc1,.,.,-3.6,3.7,.,.
CC(C)C(=O)N1CCCC1(C)C(=O)Nc1ccccc1 (configuration not stated),.,.,-0.6,-8.0,.,.
O=C(Nc1ccncc1)c1cc2ccccc2cc1O,-32.5,46.6*,-39.8,-34.9,-213.1,33.0
Cc1ccc(CS(=O)(=O)c2ncc(Cl)c(C(=O)Nc3nnc(C(C)C)s3)n2)cc1,2.1,0.5,-9.1,38.0,-15.4,.
OC(c1ccc(F)cc1)c1nc(-c2ccc(Cl)cc2)cs1 (configuration not stated),.,.,-6.7,-1.8,.,.
Cc1cccc2c1NC(=O)C21N2CCCC2C(C(=O)c2ccc3ccccc3c2)C12C(=O)Nc1ccccc12 (configuration not stated),1.6,-2.1,.,.,-8.7,.
CCOC(=O)Cc1ccc(Nc2nc3cc(-c4sccc4C)sc3c(=O)n2C)cc1,.,.,-6.2,18.9,.,.
Cc1ccc(C(=O)N2CCN(c3ncnc4c3cnn4-c3ccccc3)CC2)cc1,.,31.6*,-8.6,12.9,-20.0,-1.6
CCCn1c(=O)c(C(=O)Nc2c(C)n(C)n(-c3ccccc3)c2=O)c(O)c2ccccc21,-11.0,26.0*,8.6,-3.0,-11.7,18.9
CCCCn1c(N)c(N(C)C(=O)c2c(C)nn(-c3ccccc3)c2C)c(=O)[nH]c1=O,-10.0,-2.1,-0.3,-9.7,-3.9,.
COc1ccc(-c2csc(NC(C)=O)n2)cc1OC,0.0,3.3,-0.1,4.9,-7.1,.
OC(c1ccccc1)(c1nc(-c2ccc(Cl)cc2)cs1)C(F)(F)F (configuration not stated),.,.,-9.7,33.2,.,.
Cn1c(NCC(O)CO)nc2c1c(=O)n(Cc1ccc(Cl)c(Cl)c1)c(=O)n2C (configuration not stated),-3.3,1.1,1.9,2.7,3.0,.
CCOC(=O)c1ccc(NC(=O)c2ccc(C)c(S(=O)(=O)N3CCOCC3)c2)cc1,-18.7,11.3,-14.7,-20.1,-18.2,.
CC(=O)c1ccc(N2CCN(C(=O)COc3ccc4c(c3)CCC4)CC2)cc1,15.7,-5.5,-1.0,33.6,14.5,.
COc1cc(/C=C2/SC(=S)N(Cc3ccccc3)C2=O)cc(Cl)c1O,46.6,.,37.1,9.1,.,.
